# High-throughput results deposited in PubChem BioAssay by several laboratories.
# WT yeast gro inh = growth inhibition of WT yeast, mitochondrial fusion screen. inhibition, % at 10 µM. mitochondrial fusion phenotypic screen, WT strain. 190,000 tested, 2.1% active. AID 1362; in the data active means inhibition above about 58%; tested in S. cerevisiae
# Ins promoter up = MIN6 insulin promoter up-regulation; z-score at 5 µM; 190,000 tested, 0.3% active; MIN6 insulin promoter-GFP reporter, high-content imaging; active compounds read high;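 active means z-score above 3 at 5 µM with at least 500 cells counted in the well; inconclusive means wells under 500 cells, flagged as cytotoxic or low count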
# SKKanGAS inh = inhibitors of SKKanGAS S. pyogenes growth in kanamycin (SK-promoter or general growth effect). BacTiter-Glo, 6 h. inhibition, % at 7.5 µM. 300,000 tested, 1.3% active. AID 1662;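 active means mean replicate score, as percent of positive control median, at least 50; inconclusive means mean below 50 but one replicate at or above 50; inactive means mean and every replicate below 50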;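 further: strain carries kanamycin resistance gene driven by streptokinase promoter and grows in 40 µg/ml kanamycin; loss of luminescence reflects streptokinase promoter inhibition or plain growth inhibition; 0% = median of DMSO wells and 100% = positive control at its reference dose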
# Autophagy mod = modulators of autophagy | MEF GFP-LC3 puncta imaging; test concentration mostly 10 µM | calls only at 10 µM (by protocol) | 190,000 tested, 0.98% active | AID 463193;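 active means percentage of spot-positive cells more than 3 SD above its plate mean, without a fluorescence outlier flag or 80% toxicity; inconclusive means no clear call, values can overlap the other calls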;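 further: spot-positive cell cutoff set from DMSO-treated cells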
# KCC2 mod = modulators of human KCC2 chloride dependent transport; AID 1456; B-score of Tl+ flux slope (higher = more flux/activation; lower = inhibition) at 10 µM; KCC2 cells, thallium flux FluoZin-2 fluorescence; Q9H2X9; 190,000 tested, 2.2% active;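 active means thallium flux slope and its plate-corrected score both differing from the plate sample mean at a set confidence after two filtering rounds, in either direction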;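 further: slope of fluorescence scaled to starting intensity during 10 to 20 s after thallium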
# Rad51 HR inh = Rad51 (human) homologous recombination inhibition; Q06609; hRad51 DNA strand exchange, fluorescence dequenching; inhibition, % at 10 µM; 200,000 tested, 0.085% active;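 active means inhibition above 40% at the single screening dose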;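 further: 0% = DMSO control wells and 100% = blanks with heterologous ssDNA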
# Target sequence (Q06609 whole entry, looked up): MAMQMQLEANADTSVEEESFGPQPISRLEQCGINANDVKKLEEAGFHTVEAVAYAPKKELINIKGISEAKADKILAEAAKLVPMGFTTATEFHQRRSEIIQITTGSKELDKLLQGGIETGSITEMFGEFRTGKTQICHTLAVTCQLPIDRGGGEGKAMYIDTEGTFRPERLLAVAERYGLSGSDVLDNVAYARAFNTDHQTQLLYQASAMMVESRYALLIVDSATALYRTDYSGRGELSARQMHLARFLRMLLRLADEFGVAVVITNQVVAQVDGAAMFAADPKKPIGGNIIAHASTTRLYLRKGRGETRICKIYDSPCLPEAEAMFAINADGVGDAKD
#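 Test system – preformed human Rad51 ssDNA filaments · Reagent – Donor/quencher-labelled 47-bp dsDNA substrate · Incubation – 37 °C 15-min filament assembly, 30-min compound preincubation, 15-min exchange · Signal – FRET fluorescence dequenching, excitation 485 nm, emission 520 nm · Read-out – percent inhibition from fluorescence, normalised to plate control and blank means · Benchmarks – plate control and blank wells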
# Starred values were filed as active, the others as inactive; i = inactive; ? = inconclusive; / = not tested or not shown; + = active, no number. In the library only some 4.2% were active in any assay of this set; here they are far more common.
SMILES,WT yeast gro inh,Ins promoter up,SKKanGAS inh,Autophagy mod,KCC2 mod,Rad51 HR inh
Cc1nc(N2CCN(S(=O)(=O)c3ccccc3C#N)CC2)c2c(-c3cccs3)csc2n1,27,0.71,3,i,0.14,5
Cc1ccc(-c2cc(C(F)F)n3ncc(C(=O)N4CCc5ccccc5C4)c3n2)cc1,77*,-1.3,-2,i,-0.34,12
O=C(Oc1c(Cl)cc(Cl)c2ccccc12)N1CCCC1,18,0.39,4,i,-0.19,-5
CCC(=O)/C=C1/Sc2ccc(OC)cc2N1CCO,-11,/,-6,i,-0.043,4
CCc1ccc(OCC(=O)Nc2ccc(N3CCN(S(C)(=O)=O)CC3)cc2)cc1,-10,-0.28,5,i,-0.36,/
Cc1[nH][nH]c(=O)c1C(c1c(C)[nH][nH]c1=O)c1cn(Cc2ccc(Cl)c(Cl)c2)c2ccccc12,71*,-0.14,69*,i,-2.2,-1
CN(Cc1ccccc1)S(=O)(=O)c1ccc(C(=O)Nc2nnc(C3CC3)o2)cc1,74*,-0.04,79*,i,-0.0044,-6
Cc1cccc(CSc2nnc(-c3ccco3)o2)c1,33,0.78,9,i,-0.098,7
Clc1cccc(COn2c(-c3ccc(Cl)cc3Cl)nc3ncccc32)c1,67*,0.71,5,i,/,8
S=C(NCc1ccc2[nH]c3c(c2c1)CCCC3)Nc1ccccc1,76*,0.18,4,i,-0.29,3
FC(F)C(F)(F)C(F)(F)C(F)(F)c1cc(-c2ccccc2)n[nH]1,70*,/,12,i,-3.4,-4
O=C(NC(=S)Nc1ccccc1N1CCOCC1)c1ccc(Br)cc1,/,/,-22,/,/,/
CO[C@H]1C=CO[C@@]2(C)Oc3c(C)c(O)c4c(O)c(c(C=NN5CCN(C)CC5)c(O)c4c3C2=O)NC(=O)C(C)=CC=C[C@H](C)[C@H](O)[C@@H](C)[C@@H](O)[C@@H](C)[C@H](OC(C)=O)[C@@H]1C,1,/,106*,i,0.89,-6
CCOC(=O)C1=Nc2ccccc2C1=[N+]=[N-],71,-2.8,103*,i,-0.98,-4
Nc1c(C(=O)Nc2ccccc2)sc2nc(-c3cccnc3)ccc12,/,1.1,-9,/,-0.0025,-172
COc1ccc(C2c3c(-c4ccccc4O)n[nH]c3C(=O)N2CCc2ccc(OC)c(OC)c2)cc1 (centres undefined),-8,-1.1,9,i,/,-1
COc1ccc(CCNC(=O)CC(Cc2ccc(C)cc2)C(=O)O)cc1OC (centres undefined),/,/,-5,/,/,/
CCN(CC)CCNC1=NCCn2c1cc1cc(OC)ccc12,0,-0.11,-5,i,/,-1
CCOc1ccc(S(=O)(=O)Nc2cccc(C(=O)NCC3CCCO3)c2)cc1 (centres undefined),/,/,-1,/,/,/
Fc1ccc(C(CCNCc2ccccn2)c2ccc(Cl)cc2)cc1 (centres undefined),/,/,64*,/,/,/
COc1cc2[nH]c(=O)n(CCC(=O)N3CCC(N4CCCCC4)CC3)c(=O)c2cc1OC,71*,0.53,-5,i,1.3,1
COc1ccc(CN(C(=O)CCC(=O)Nc2cc(C)on2)C(C(=O)NC(C)(C)C)c2cccc(OC)c2OC)cc1 (centres undefined),/,/,-3,/,/,/
Cc1cc2c(=O)n(Cc3ccco3)c(SCC(=O)N3CCCc4ccccc43)nc2s1,28,-1.4,58*,i,-1.7,3
CC(=O)c1sc(-c2ccccc2)cc1NS(=O)(=O)c1ccc(C)cc1,/,0.19,19,/,30*,4
Cc1cc(Nc2ccccc2)nn1C(=O)c1ccc(Br)cc1,73,0.12,50*,i,0.39,2
SMILES,WT yeast gro inh,Ins promoter up,SKKanGAS inh,Autophagy mod,KCC2 mod,Rad51 HR inh
O=C(CCc1ccc(Oc2cc([N+](=O)[O-])cc([N+](=O)[O-])c2)cc1)N1CCCCCC1,66*,-0.02,14,i,-1.8,/
CCN1C(=O)c2ccc(C(=O)Nc3ccc(O)cc3C)cc2C1=O,/,/,0,/,/,/
COC(=O)CNC(=O)CNC(=O)c1nn(-c2ccc(OC)c(Cl)c2)c(=O)c2ccccc12,76*,-0.36,2,i,-0.037,/
Cc1cc(C(F)(F)F)c(C#N)c(SCC(=O)Nc2nc3ccccc3s2)n1,40,1.8,30,+,0,-129
COc1ccc(-n2c(SCC(=O)NCC3CCCO3)nc3c(c2=O)SC(C)C3)cc1 (centres undefined),/,/,7,/,/,/
Cc1cccc(C)c1NC(=S)NC(=O)c1ccccc1F,8,0.14,-8,i,35*,/
Cc1ccc(Cn2c(=O)n(Cc3ccco3)c(=O)c3ccccc32)cc1,14,/,55*,i,-0.29,-1
CCc1nnc(NC(=O)c2ccc(S(=O)(=O)N(CC)Cc3ccccc3)cc2)o1,63*,0.35,15,i,2.2,1
Cc1ccc(N2C(=O)C(O)(C(F)(F)F)C3=C2CC(C)(C)CC3=O)cc1 (centres undefined),-6,-0.02,0,i,0.12,5
CC(C)(CO)NC(=O)C12CC3CC(CC(Br)(C3)C1)C2,/,0.14,-3,/,0.43,/
CC(C)CC(NC(=O)c1ccc(C#CC(C)(C)O)s1)C(=O)O (centres undefined),-14,-0.44,1,i,0.12,5
CCOc1nc(NC2CCCCC2)nc(NC(C)(C)C)n1,58*,/,21,i,-0.064,1
O=c1[nH]c(C2CCN(S(=O)(=O)c3ccc(C(F)(F)F)cc3)CC2)nc2c1nnn2Cc1ccccc1,/,/,28,/,/,/
Cc1ccc(OC(=O)COc2ccccc2C)c(-n2nc3ccccc3n2)c1,19,/,6,i,/,14
CC(=O)Nc1ccc(-c2csc(-c3cccnc3)n2)cc1,/,/,6,/,/,/
O=C(CSCc1cccc(Cl)c1)Nc1ccccc1-c1ccccc1,64*,-1.3,-6,i,-1.3,11
COc1ccc(-c2nnc(NC(=O)c3ccc(S(=O)(=O)N4CCCc5ccccc54)cc3)o2)cc1,-23,-0.26,94*,i,12*,/
COc1cccc2sc(NN)nc12,20,/,5,i,0.79,3
Cc1cc(NC(=O)CCSc2ccc(Cl)cc2)no1,19,1.2,-7,i,0.02,-4
Cc1ccccc1NC(=O)/C=C/c1ccc([N+](=O)[O-])s1,-6,?,11,+,0.77,-24
O=[N+]([O-])c1cccc(-c2csc(N/N=C/c3cccc(O)c3)n2)c1,84*,-1.3,20,i,/,9
O=c1cc(-c2ccc(C3CCCCC3)cc2)[nH][nH]1,69*,0.3,9,i,-0.28,12
CSc1ccccc1NC(=S)NC1CCCCC1,0,0.46,2,i,-0.049,-7
COc1ccc(N2C(=O)CCC(C(=O)N3CCCCC3)C2c2ccc(OC)c(OC)c2)cc1 (centres undefined),7,-0.38,-4,i,0.17,-1
O=C1NC(=O)/C(=C\c2ccccc2OCc2ccccc2)S1,31,-0.44,?,i,-3.8,/
CCN1C(=O)S/C(=C/c2c(OCc3ccc(C(=O)O)cc3)ccc3ccccc23)C1=O,73*,0.08,/,i,-2.1,/
